Assay outcomes as filed in PubChem BioAssay.
OX1R antag-1: OX1R (HCRTR1) antagonists, primary screen, fluorescence, CHO/OX1R cells, Fluo-8 calcium, orexin A. hit rate 0.43% among 330,000. Fluo-8 calcium fluorescence. inhibition, % at 5 µM. AID 434989, 2010. Orexin/Hypocretin receptor type 1 (Homo sapiens), O43613;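 active means inhibition above its plate's threshold, mean inhibition of all tested compounds on the plate plus 3 SD, cut at about 37% in these data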;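 further: 0% = orexin A challenge wells and 100% = SB-334867-A antagonist wells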
Target sequence (O43613 whole entry, looked up): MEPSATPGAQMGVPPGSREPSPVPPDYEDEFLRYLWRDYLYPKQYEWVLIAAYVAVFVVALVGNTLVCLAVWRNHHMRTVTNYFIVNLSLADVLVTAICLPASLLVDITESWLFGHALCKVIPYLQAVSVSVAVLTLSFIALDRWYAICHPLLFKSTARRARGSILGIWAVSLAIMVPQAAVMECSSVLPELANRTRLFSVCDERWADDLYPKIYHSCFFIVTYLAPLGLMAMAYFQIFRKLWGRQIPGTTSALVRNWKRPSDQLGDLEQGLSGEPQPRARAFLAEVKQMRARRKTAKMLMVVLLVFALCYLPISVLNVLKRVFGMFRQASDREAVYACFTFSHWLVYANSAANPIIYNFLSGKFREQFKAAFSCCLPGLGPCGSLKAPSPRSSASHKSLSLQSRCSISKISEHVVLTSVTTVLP
TAAR1 agonist: human TAAR1 agonists, primary screen, Fluo-8 calcium fluorescence, CHO RD-HGA16 cells; Trace amine-associated receptor 1 (Homo sapiens), Q96RJ0; vehicle wells 0%, saturating PEA agonist 100%; activation, % at 3 µM; hit rate 0.99% among 360,000; AID 624467, 2012;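 active means activation above the mean activation of all test compounds in the run plus 3 SD, cut at about 38% in these data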
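Assay system: CHO-derived RD-HGA16 cells with stable Gα16 and human TAAR1; timing: 17-24 h seeding, 75 min 37 °C dye, 30 min RT; read-out: % activation from peak over basal fluorescence ratio, DMSO-to-PEA scaled; measured by: kinetic Fluo-8 calcium fluorescence; benchmarks: low control DMSO, high control PEA (EC100); doses: 3 µM single concentration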
TAAR1 antagonist: human TAAR1 antagonists, primary screen, Fluo-8 calcium fluorescence, CHO RD-HGA16 cells; antagonist; Trace amine-associated receptor 1 (Homo sapiens), Q96RJ0; inhibition, % at 3 µM; hit rate 1.5% among 360,000;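 active means inhibition above a per-plate cutoff, the mean inhibition of test compounds on that plate plus 3 SD, cut at about 49% in these data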;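 further: 0% = DMSO plus EC80 beta-PEA response and 100% = DMSO alone without agonist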
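Test system – hTAAR1-expressing CHO RD-HGA16 cells, Gα16-coupled · Reagent – β-PEA at EC80 concentration, post-compound challenge · Compound dosing – 3 µM, single point · Timing – 140 s kinetic read after compound, 140 s after agonist · Detection – Fluo-8 intracellular calcium dye fluorescence, real-time kinetic reads · Control set – DMSO and EC80 PEA controls · Repeats – n of 1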
GPR7 antag: GPR7 receptor antagonists, primary screen, cell-based, fluorescence, single concentration; Neuropeptides B/W receptor type 1 (Homo sapiens), P48145; GPR7-expressing cells, fluorescence antagonist assay; inhibition, % at 4.4 µM; hit rate 1.1% among 290,000; in the data active means inhibition above about 16%, passing the limit was not always enough;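 further: cells stimulated with the agonist NPW; 0% = agonist with vehicle and 100% = vehicle without agonist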
OX1R antag-2: antagonists of human orexin 1 receptor (OX1R); OX1R-expressing cells, FRET antagonist read-out; inhibition, % at 6.6 µM; hit rate 1.8% among 330,000; AID 485270, 2010; in the data active means inhibition mostly above about 38%, no sharp cut-off; inactive means mostly below about 40%;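 further: 0% = agonist challenge alone and 100% = reference antagonist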
CHO parental Ca: ATP-evoked calcium signal inhibitors, parental CHO, primary screen, counter-screen for OX1R antagonist project, cell-based, fluorescence, Fluo-8 calcium dye | hit rate 0.63% among 330,000 | parental CHO-K1, ATP-induced calcium, Fluo-8 fluorescence | inhibition, % at 5.6 µM;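 active means inhibition above that plate's mean sample inhibition plus 3 SD, cut at about 26% in these data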;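 further: 0% = ATP-challenged DMSO wells and 100% = DMSO wells without ATP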
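Measured by: calcium-sensitive Fluo-8 fluorescence / Test system: CHO parental line / Controls: ATP-challenged DMSO wells low, unchallenged DMSO wells high / Measure: % inhibition / Compound: single nominal dose of 5.6 µM per compound / Replicates: single well per compound, no replicates / Reagent: ATP as calcium-mobilizing challenge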
* = called active by the depositor. Hits are enriched below; roughly 4.6% of the tested compounds scored in any of these assays.

How did COc1cc(S(=O)(=O)NCc2ccccc2)ccc1F do in these assays?
OX1R antag-1: 8.5; TAAR1 agonist: 15.9; TAAR1 antagonist: -10.2; GPR7 antag: 2.3; OX1R antag-2: 14.2; CHO parental Ca: -2.2

Results for COc1cc(OC)cc(-c2cc(N)n(S(=O)(=O)c3cccc4nsnc34)n2)c1 ?
OX1R antag-1: 16.5; TAAR1 agonist: 3.6; TAAR1 antagonist: -4.6; GPR7 antag: 8.7; OX1R antag-2: 48.7*; CHO parental Ca: 4.4

What do the screens show for `COC(=O)c1sccc1-c1ccc(C(=O)Nc2cccc(Cl)c2)o1`?
OX1R antag-1: 13.2; TAAR1 agonist: 7.0; TAAR1 antagonist: -5.3; GPR7 antag: -0.4; OX1R antag-2: 73.6*; CHO parental Ca: 13.9

What do the screens show for `O=C(Oc1ccc2c(c1)OCO2)c1ccc(Br)c(S(=O)(=O)N2CCOCC2)c1`?
OX1R antag-1: -2.0; TAAR1 agonist: 21.3; TAAR1 antagonist: 50.5*; GPR7 antag: -6.1; OX1R antag-2: 6.7; CHO parental Ca: -16.2

Results for COCOCCn1cc(CN2CCS(=O)(=O)N(Cc3ccc(-c4ccc(Cl)cc4)cc3)C(CC(C)C)C2=O)nn1 (stereo unspecified) ?
TAAR1 agonist: 4.6; TAAR1 antagonist: 23.6

How did O=C(CSc1nc2ccccc2c(=O)n1Cc1ccco1)c1ccc(F)cc1 do in these assays?
OX1R antag-1: -21.9; TAAR1 agonist: 10.3; TAAR1 antagonist: 49.8*; GPR7 antag: -3.5; OX1R antag-2: 11.7; CHO parental Ca: 6.6

How did COc1ccc(/C=N/NC(=O)c2cccc(C(=O)N/N=C/c3ccc(OC)c(OC)c3)n2)cc1OC do in these assays?
TAAR1 agonist: 3.5; TAAR1 antagonist: 5.6; GPR7 antag: -19.7

What do the screens show for `CC(/C=N/NC(=O)c1sc(N)nc1C)=C\c1ccccc1`?
OX1R antag-1: -7.1; TAAR1 agonist: 40.2*; TAAR1 antagonist: -14.1; GPR7 antag: -10.7; OX1R antag-2: 25.9; CHO parental Ca: -13.7

How did O=C1NC(=O)C2(CCCc3ccc([N+](=O)[O-])cc32)N1 (stereo unspecified) do in these assays?
TAAR1 agonist: 1.8; TAAR1 antagonist: 8.6

Results for CCOc1ccc(/C=C/C(=O)c2ccccc2)cc1 ?
OX1R antag-1: -51.8; TAAR1 agonist: 0.8; TAAR1 antagonist: -11.4; GPR7 antag: 11.7; OX1R antag-2: -1.7; CHO parental Ca: -14.6

Results for Cc1cc(Cl)ccc1NC(=O)NC1CCN(S(=O)(=O)c2ccc(F)cc2)CC1 ?
OX1R antag-1: -18.7; TAAR1 agonist: 4.6; TAAR1 antagonist: 16.7; GPR7 antag: -5.0; OX1R antag-2: 21.8; CHO parental Ca: -5.7

Results for COc1ccccc1CNc1nc(NCc2ccccc2)nc2ccsc12 ?
TAAR1 agonist: 50.5*; TAAR1 antagonist: 95.4*

Results for O=c1[nH][nH]c(C(F)(F)F)c1C=NCc1cccc(Cl)c1 ?
OX1R antag-1: -13.0; TAAR1 agonist: 42.7*; TAAR1 antagonist: 10.7; GPR7 antag: -8.2; OX1R antag-2: 12.5; CHO parental Ca: -10.9

What do the screens show for `CCC(C(=O)c1ccccc1)N(C(=O)c1ccccc1Cl)N1C(=O)C2C3C=CC(C3)C2C1=O` (stereo unspecified)?
OX1R antag-1: -22.9; TAAR1 agonist: 7.5; TAAR1 antagonist: -6.2; GPR7 antag: 6.4; OX1R antag-2: 26.9; CHO parental Ca: -22.5

Results for Cc1nc(C)c(CCNC(=O)c2ccccc2)s1 ?
OX1R antag-1: -17.9; TAAR1 agonist: 1.5; TAAR1 antagonist: 9.2; GPR7 antag: -2.8; OX1R antag-2: 18.7; CHO parental Ca: -3.4
